Source: ChEMBL document CHEMBL1649231, “In vitro activities of panduratin A against clinical Staphylococcus strains” (2009)
Values after ≈ are worked out from the molar mass of the structure shown.

Experiments:
Type in all cases: functional
[1] = tested on: Staphylococcus aureus; assay: Antimicrobial activity against methicillin-resistant Staphylococcus aureus after 24 hrs by broth microdilution method
Summary of the method: (§1)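 Clinical isolates came from blood, body fluids, genital secretions, pus or sputum, identified conventionally or by Vitek. MICs were run by CLSI M7-A6 broth microdilution in Mueller-Hinton broth with 5 × 10^5 CFU/ml inoculum. Agents were twofold serially diluted, starting from 10% DMSO. Drug-free and uninoculated controls were included. Plates were incubated aerobically at 37°C for 24 h; MIC is the lowest concentration giving no visible growth.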

[2] = tested on: Staphylococcus aureus; assay: Antimicrobial activity against methicillin-susceptible Staphylococcus aureus after 24 hrs by broth microdilution method; summary of the method: as §1
[3] = tested on: Staphylococcus simulans; assay: Antimicrobial activity against methicillin-resistant coagulase-negative Staphylococcus simulans after 24 hrs by broth microdilution method; summary of the method: as §1
[4] = tested on: Staphylococcus haemolyticus; assay: Bactericidal activity against methicillin-resistant coagulase-negative Staphylococcus haemolyticus after 24 hrs by plate counting method; settings: Staphylococcus haemolyticus, 24 h
[5] = tested on: Staphylococcus haemolyticus; assay: Antimicrobial activity against methicillin-resistant coagulase-negative Staphylococcus haemolyticus assessed as susceptible isolates after 24 hrs by broth microdilution method
[6] = tested on: Staphylococcus haemolyticus; assay: Antimicrobial activity against methicillin-resistant coagulase-negative Staphylococcus haemolyticus after 24 hrs by broth microdilution method; summary of the method: as §1
[7] = tested on: Staphylococcus epidermidis; assay: Bactericidal activity against methicillin-resistant coagulase-negative Staphylococcus epidermidis after 24 hrs by plate counting method; settings: Staphylococcus epidermidis, 24 h
[8] = tested on: Staphylococcus epidermidis; assay: Antimicrobial activity against methicillin-resistant coagulase-negative Staphylococcus epidermidis assessed as susceptible isolates after 24 hrs by broth microdilution method
[9] = tested on: Staphylococcus epidermidis; assay: Antimicrobial activity against methicillin-resistant coagulase-negative Staphylococcus epidermidis after 24 hrs by broth microdilution method; summary of the method: as §1
[10] = tested on: Staphylococcus hominis; assay: Bactericidal activity against methicillin-resistant coagulase-negative Staphylococcus hominis after 24 hrs by plate counting method; settings: Staphylococcus hominis, 24 h
[11] = tested on: Staphylococcus hominis; assay: Antimicrobial activity against methicillin-resistant coagulase-negative Staphylococcus hominis assessed as susceptible isolates after 24 hrs by broth microdilution method
[12] = tested on: Staphylococcus aureus; assay: Bactericidal activity against methicillin-susceptible Staphylococcus aureus after 24 hrs by plate counting method
Summary of the method: (§2)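 Clinical staphylococcal isolates from patient body fluids, blood, genital secretions, pus or sputum; species by conventional methods or Vitek. Twofold dilutions in Mueller-Hinton broth, inoculum 5 × 10^5 CFU/ml, 37°C aerobic 24 h (CLSI M7-A6 microdilution). About 100 μl from each well without visible growth spread on MHA; 37°C 24 h. MBC = lowest concentration giving no growth on agar.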

[13] = tested on: Staphylococcus hominis; assay: Antimicrobial activity against methicillin-resistant coagulase-negative Staphylococcus hominis after 24 hrs by broth microdilution method; summary of the method: as §1
[14] = tested on: Staphylococcus aureus; assay: Bactericidal activity against methicillin-resistant Staphylococcus aureus after 24 hrs by plate counting method
[15] = tested on: Staphylococcus aureus; assay: Antimicrobial activity against methicillin-susceptible Staphylococcus aureus assessed as susceptible isolates after 24 hrs by broth microdilution method
[16] = tested on: Staphylococcus aureus; assay: Antimicrobial activity against methicillin-resistant Staphylococcus aureus assessed as susceptible isolates after 24 hrs by broth microdilution method
[17] = tested on: Staphylococcus simulans; assay: Bactericidal activity against methicillin-resistant coagulase-negative Staphylococcus simulans after 24 hrs by plate counting method; settings: Staphylococcus simulans, 24 h; summary of the method: as §2
[18] = tested on: Mammaliicoccus sciuri; assay: Antimicrobial activity against methicillin-resistant coagulase-negative Staphylococcus sciuri after 24 hrs by broth microdilution method; summary of the method: as §1
[19] = tested on: Mammaliicoccus sciuri; assay: Bactericidal activity against methicillin-resistant coagulase-negative Staphylococcus sciuri after 24 hrs by plate counting method; settings: Mammaliicoccus sciuri, 24 h; summary of the method: as §2
[20] = tested on: Staphylococcus hominis; assay: Antimicrobial activity against methicillin-susceptible coagulase-negative Staphylococcus hominis after 24 hrs by broth microdilution method; summary of the method: as §1
[21] = tested on: Staphylococcus hominis; assay: Antimicrobial activity against methicillin-susceptible coagulase-negative Staphylococcus hominis assessed as susceptible isolates after 24 hrs by broth microdilution method
[22] = tested on: Staphylococcus hominis; assay: Bactericidal activity against methicillin-susceptible coagulase-negative Staphylococcus hominis after 24 hrs by plate counting method; summary of the method: as §2
[23] = tested on: Staphylococcus epidermidis; assay: Antimicrobial activity against methicillin-susceptible coagulase-negative Staphylococcus epidermidis after 24 hrs by broth microdilution method; summary of the method: as §1
[24] = tested on: Staphylococcus epidermidis; assay: Antimicrobial activity against methicillin-susceptible coagulase-negative Staphylococcus epidermidis assessed as susceptible isolates after 24 hrs by broth microdilution method
[25] = tested on: Staphylococcus epidermidis; assay: Bactericidal activity against methicillin-susceptible coagulase-negative Staphylococcus epidermidis after 24 hrs by plate counting method; summary of the method: as §2
[26] = tested on: Staphylococcus haemolyticus; assay: Antimicrobial activity against methicillin-susceptible coagulase-negative Staphylococcus haemolyticus after 24 hrs by broth microdilution method; summary of the method: as §1
[27] = tested on: Staphylococcus haemolyticus; assay: Antimicrobial activity against methicillin-susceptible coagulase-negative Staphylococcus haemolyticus assessed as susceptible isolates after 24 hrs by broth microdilution method
[28] = tested on: Staphylococcus haemolyticus; assay: Bactericidal activity against methicillin-susceptible coagulase-negative Staphylococcus haemolyticus after 24 hrs by plate counting method; summary of the method: as §2
[29] = tested on: Staphylococcus simulans; assay: Antimicrobial activity against methicillin-susceptible coagulase-negative Staphylococcus simulans after 24 hrs by broth microdilution method; summary of the method: as §1
[30] = tested on: Staphylococcus simulans; assay: Antimicrobial activity against methicillin-susceptible coagulase-negative Staphylococcus simulans assessed as susceptible isolates after 24 hrs by broth microdilution method
Summary of the method: (§3)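 Clinical isolates from blood, body fluids, pus, sputum or genital secretions, identified conventionally or by Vitek, were tested alongside ATCC 29213 and ATCC 12228 controls. CLSI M7-A6 broth microdilution in Mueller-Hinton broth used twofold dilutions from a 10% DMSO solution and 5 × 10^5 CFU/ml inoculum. Drug-free and uninoculated wells served as controls; incubation was aerobic at 37°C for 24 h. MIC was the lowest concentration with no visible growth.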

[31] = tested on: Staphylococcus simulans; assay: Bactericidal activity against methicillin-susceptible coagulase-negative Staphylococcus simulans after 24 hrs by plate counting method; summary of the method: as §2
[32] = tested on: Mammaliicoccus sciuri; assay: Antimicrobial activity against methicillin-susceptible coagulase-negative Staphylococcus sciuri after 24 hrs by broth microdilution method; summary of the method: as §1
[33] = tested on: Mammaliicoccus sciuri; assay: Antimicrobial activity against methicillin-susceptible coagulase-negative Staphylococcus sciuri assessed as susceptible isolates after 24 hrs by broth microdilution method; summary of the method: as §3
[34] = tested on: Mammaliicoccus sciuri; assay: Bactericidal activity against methicillin-susceptible coagulase-negative Staphylococcus sciuri after 24 hrs by plate counting method; summary of the method: as §2

For `CC(=O)NC[C@H]1CN(c2ccc(N3CCOCC3)c(F)c2)C(=O)O1` [LINEZOLID], which MIC50 [1] is on record?
Its MIC50 is 1 µg/mL (≈ 2.96 µM).

And the MIC90 [1]?
Its MIC90 is 2 µg/mL (≈ 5.93 µM).

What about the MIC50 [2] of the same molecule?
Its MIC50 is 1 µg/mL (≈ 2.96 µM).

What about the MIC90 [2] of the same molecule?
Its MIC90 is 4 µg/mL (≈ 11.9 µM).

And the MIC50 [3]?
Its MIC50 is 0.25 µg/mL (≈ 0.741 µM).

What about the MIC90 [3] of the same molecule?
The MIC90 was 2 µg/mL (≈ 5.93 µM).

What about the MBC [4] of the same molecule?
The MBC was 0.5 µg/mL (≈ 1.48 µM).

And the Activity [5]?
Its Activity is 100%.

What about the MIC50 [6] of the same molecule?
The MIC50 was 0.25 µg/mL (≈ 0.741 µM).

What about the MIC90 [6] of the same molecule?
Its MIC90 is 2 µg/mL (≈ 5.93 µM).

What about the MBC [7] of the same molecule?
Its MBC is 0.5 µg/mL (≈ 1.48 µM).

And the Activity [8]?
The Activity was 100%.

And the MIC50 [9]?
The MIC50 was 0.25 µg/mL (≈ 0.741 µM).

And the MIC90 [9]?
Its MIC90 is 2 µg/mL (≈ 5.93 µM).

What about the MBC [10] of the same molecule?
The MBC was 0.5 µg/mL (≈ 1.48 µM).

And the Activity [11]?
Its Activity is 100%.

And the MBC50 [12]?
The MBC50 was 8 µg/mL (≈ 23.7 µM).

And the MBC90 [12]?
The MBC90 was 32 µg/mL (≈ 94.9 µM).

And the MBC ([12]; Staphylococcus aureus, 24 h)?
The MBC was 2 µg/mL (≈ 5.93 µM).

What about the MIC50 [13] of the same molecule?
The MIC50 was 0.25 µg/mL (≈ 0.741 µM).

What about the MIC90 [13] of the same molecule?
Its MIC90 is 2 µg/mL (≈ 5.93 µM).

And the MBC90 [14]?
The MBC90 was 16 µg/mL (≈ 47.4 µM).

What about the MBC ([14]; Staphylococcus aureus, 24 h) of the same molecule?
Its MBC is 8 µg/mL (≈ 23.7 µM).

What about the Activity [15] of the same molecule?
Its Activity is 96%.

What about the Activity [16] of the same molecule?
The Activity was 100%.

What about the MBC [17] of the same molecule?
The MBC was 0.5 µg/mL (≈ 1.48 µM).

And the MIC50 [18]?
Its MIC50 is 0.25 µg/mL (≈ 0.741 µM).

And the MIC90 [18]?
The MIC90 was 2 µg/mL (≈ 5.93 µM).

And the MBC [19]?
Its MBC is 0.5 µg/mL (≈ 1.48 µM).

What about the MIC50 [20] of the same molecule?
The MIC50 was 0.25 µg/mL (≈ 0.741 µM).

And the MIC90 [20]?
Its MIC90 is 4 µg/mL (≈ 11.9 µM).

And the Activity [21]?
Its Activity is 96%.

And the MBC50 [22]?
The MBC50 was 2 µg/mL (≈ 5.93 µM).

And the MBC90 [22]?
The MBC90 was 4 µg/mL (≈ 11.9 µM).

And the MBC ([22]; Staphylococcus hominis, 24 h)?
Its MBC is 0.25 µg/mL (≈ 0.741 µM).

What about the MIC50 [23] of the same molecule?
Its MIC50 is 0.25 µg/mL (≈ 0.741 µM).

What about the MIC90 [23] of the same molecule?
The MIC90 was 4 µg/mL (≈ 11.9 µM).

And the Activity [24]?
The Activity was 96%.

And the MBC50 [25]?
Its MBC50 is 2 µg/mL (≈ 5.93 µM).

What about the MBC90 [25] of the same molecule?
Its MBC90 is 4 µg/mL (≈ 11.9 µM).

And the MBC ([25]; Staphylococcus epidermidis, 24 h)?
The MBC was 0.25 µg/mL (≈ 0.741 µM).

And the MIC50 [26]?
Its MIC50 is 0.25 µg/mL (≈ 0.741 µM).

And the MIC90 [26]?
The MIC90 was 4 µg/mL (≈ 11.9 µM).

And the Activity [27]?
The Activity was 96%.

What about the MBC50 [28] of the same molecule?
The MBC50 was 2 µg/mL (≈ 5.93 µM).

What about the MBC90 [28] of the same molecule?
Its MBC90 is 4 µg/mL (≈ 11.9 µM).

And the MBC ([28]; Staphylococcus haemolyticus, 24 h)?
Its MBC is 0.25 µg/mL (≈ 0.741 µM).

And the MIC50 [29]?
The MIC50 was 0.25 µg/mL (≈ 0.741 µM).

And the MIC90 [29]?
Its MIC90 is 4 µg/mL (≈ 11.9 µM).

And the Activity [30]?
Its Activity is 96%.

What about the MBC50 [31] of the same molecule?
Its MBC50 is 2 µg/mL (≈ 5.93 µM).

What about the MBC90 [31] of the same molecule?
The MBC90 was 4 µg/mL (≈ 11.9 µM).

And the MBC ([31]; Staphylococcus simulans, 24 h)?
The MBC was 0.25 µg/mL (≈ 0.741 µM).

What about the MIC50 [32] of the same molecule?
The MIC50 was 0.25 µg/mL (≈ 0.741 µM).

What about the MIC90 [32] of the same molecule?
The MIC90 was 4 µg/mL (≈ 11.9 µM).

What about the Activity [33] of the same molecule?
The Activity was 96%.

And the MBC50 [34]?
The MBC50 was 2 µg/mL (≈ 5.93 µM).

And the MBC90 [34]?
The MBC90 was 4 µg/mL (≈ 11.9 µM).

And the MBC ([34]; Mammaliicoccus sciuri, 24 h)?
Its MBC is 0.25 µg/mL (≈ 0.741 µM).
